Results reported in PubChem BioAssay AID2300 (The Scripps Research Institute Molecular Screening Center, 2010).
Out of some 320,000 compounds screened, about 380 (0.12%) were called active.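 How the source made its calls: active means percent inhibition above the cutoff of mean plus 3 SD of all tested compounds, set per screening campaign (cut at about 20% in these data); inactive means the rest.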 For the sample, actives were picked, then their nearest neighbours and some compounds at random.

target: Photoreceptor-specific nuclear receptor (Homo sapiens) (UniProt Q9Y5X4); assay: inhibitors of NR2E3-RetCOR corepressor binding, primary screen, NR2E3 agonist project, biochemical, TR-FRET, GST-NR2E3, biotin-RetCOR (AID 2300); settings: 1536-well, at 4.78 µM, hits give high values;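 further: 0% = DMSO wells and 100% = biotin wells as full block of FRET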
Procedure, shortened: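 System: GST-tagged NR2E3 plus biotinylated RetCOR corepressor; Amount: 1.35 nM GST-tagged NR2E3 final; Dosing: single nominal compound dose of 4.8 µM; Schedule: 5 h incubation at 4 °C; Technique: TR-FRET with europium anti-GST and streptavidin-D2, 340 nm excitation; Controls: biotin wells as high control, 0.6% DMSO wells as low control.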

Sequence of Photoreceptor-specific nuclear receptor (Homo sapiens) (Q9Y5X4 whole entry, looked up): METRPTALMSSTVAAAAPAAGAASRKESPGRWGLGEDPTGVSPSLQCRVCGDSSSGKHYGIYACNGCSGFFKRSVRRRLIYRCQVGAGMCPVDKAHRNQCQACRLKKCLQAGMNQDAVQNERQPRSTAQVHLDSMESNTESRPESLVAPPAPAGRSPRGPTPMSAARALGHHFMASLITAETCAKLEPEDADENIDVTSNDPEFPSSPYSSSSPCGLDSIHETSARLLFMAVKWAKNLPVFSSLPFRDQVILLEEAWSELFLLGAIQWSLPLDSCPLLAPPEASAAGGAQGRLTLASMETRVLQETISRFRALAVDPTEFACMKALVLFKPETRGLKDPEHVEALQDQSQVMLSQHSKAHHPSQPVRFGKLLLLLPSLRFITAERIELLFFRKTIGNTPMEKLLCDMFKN

Compound	inhibition of corepressor binding
N#C/C(=C/c1ccc(Cl)cc1)NC(=O)c1ccccc1	0.97% (inactive)
CCCOc1ccc(C2C(C(=O)c3ccc(C)o3)=C(O)C(=O)N2CCCn2ccnc2)cc1 (stereo unspecified)	11.4% (inactive)
CCOc1ccc(OCC)c(NC(=O)C(NS(=O)(=O)c2ccc3c(c2)oc(=O)n3C)C(C)C)c1 (stereo unspecified)	5.32% (inactive)
CC1CCN(S(=O)(=O)c2ccc3c(c2)n(C)c(=O)n3C)CC1	0.8% (inactive)
CCCCC(=O)Nc1c2c(nn1-c1ccc([N+](=O)[O-])cc1)CS(=O)(=O)C2	2.14% (inactive)
CCCCCCSc1nsc(N)n1	3.46% (inactive)
COc1cc(C2C3C(=O)N(c4ccccc4)C(=O)C3ON2c2ccccc2)ccc1O (stereo unspecified)	1.53% (inactive)
CC(=O)c1cccc(NC(=O)CN2C(=O)c3cccnc3Oc3ccc(Cl)cc32)c1	1.24% (inactive)
O=C(COc1coc(CN2CCN(c3ccccc3F)CC2)cc1=O)N1CCc2ccccc21	-1.02% (inactive)
O=C(COc1ccc2c3c(c(=O)oc2c1)CCCC3)NCC(O)c1ccccc1 (stereo unspecified)	1.28% (inactive)
O=[N+]([O-])c1ccc(NC(=S)N2CCN(c3ccccn3)CC2)cc1	4% (inactive)
CN(C(=O)CSc1nnc(-c2ccc(C(C)(C)C)cc2)n1C)C1CCS(=O)(=O)C1 (stereo unspecified)	-0.57% (inactive)
CCOc1cc(NC(=O)CCl)c(OCC)cc1NC(C)=O	-2.07% (inactive)
CC1(C)Cc2ccccc2-c2[nH]c(=S)[nH]c(=O)c21	49.1% (active)
COC(=O)[C@]1(C)N[C@H](c2ccc(-c3ccc(Cl)c(Cl)c3)cc2)[C@@H]2C(=O)N(C)C(=O)[C@@H]21	-0.27% (inactive)
O=C(C1=C(O)C(=O)N(Cc2ccccc2)C1c1ccco1)c1ccco1 (stereo unspecified)	13% (inactive)
C/C(=C\c1ccco1)CN1CCC(N2CCC(C(=O)N3CCOCC3)CC2)CC1	-0.38% (inactive)
CCCc1cc(=O)[nH]c(SCC(=O)Nc2sc3c(c2C#N)CCCC3)n1	1.75% (inactive)
O=C(OCC1O[C@@H](OC(=O)c2cc(O)c(O)c(O)c2)[C@@H](OC(=O)c2cc(O)c(O)c(O)c2)[C@@H](OC(=O)c2cc(O)c(O)c(O)c2)[C@@H]1OC(=O)c1cc(O)c(O)c(O)c1)c1cc(O)c(O)c(O)c1 (stereo partly specified)	11.9% (inactive)
COCCNC(=O)Nc1ccc2nc(-c3ccco3)c(-c3ccco3)nc2c1	30.4% (active)
FC(F)Oc1ccccc1NC(=S)Nc1cccc(Cl)c1Cl	3.12% (inactive)
CCOC(=O)c1c(NC(=O)CSc2nnc(CNc3ccc(C)cc3C)o2)sc(C)c1C	-0.79% (inactive)
CC(=O)N1CCC(C(=O)Nc2nc(-c3ccccc3)ns2)CC1	1.17% (inactive)
CCc1ccc(NC(=O)CN2CCC(C(=O)c3ccc(OC)cc3)CC2)cc1	4.08% (inactive)

Compound	inhibition of corepressor binding
O=C(CCc1ccc(S(=O)(=O)N2CCOCC2)cc1)Nc1ccc2ccccc2c1	0.61% (inactive)
O=c1[nH]c(CCl)nc2cc(-c3ccc(Cl)cc3)sc12	1.58% (inactive)
O=C(/C=N/O)Nc1ccccc1	-4.21% (inactive)
CCOc1ccccc1N(CC(=O)NC1CCCCC1)C(=O)CCCC(=O)Nc1ccccn1	2.15% (inactive)
O=C(CCNS(=O)(=O)c1cccs1)N1CCN(c2ccc(F)cc2)CC1	0.06% (inactive)
ONC(=Nc1ccccc1)c1ccccc1Cl	-0.75% (inactive)
CC1C(=O)Nc2ccccc2N1C(=O)c1c(F)cccc1F (stereo unspecified)	0.31% (inactive)
NC(=S)c1ccc(C(N)=S)o1	2.26% (inactive)
O=C(/C=C/c1cccc([N+](=O)[O-])c1)NCCSCc1ccco1	0.28% (inactive)
COc1cccc(-n2c(=S)[nH]c3c(oc4ccccc43)c2=O)c1	29.2% (active)
Cc1ccc(CC(=O)Nc2ccc(S(=O)(=O)N3CCOCC3)cc2)cc1C	1.54% (inactive)
C/C(=N/O)c1ccc(N2C(=O)C3C4C=CC(C3C2=O)C2C3C(=O)N(c5ccc(/C(C)=N/O)cc5)C(=O)C3C42)cc1 (stereo unspecified)	-3.35% (inactive)
CCC(CC)C(=O)Nc1c2c(nn1-c1ccc(C)cc1)CS(=O)(=O)C2	0.73% (inactive)
Cc1ccc(N2C(=O)C(CC(=O)Nc3cccc(F)c3)N(CCc3ccncc3)C2=O)cc1 (stereo unspecified)	-1.41% (inactive)
N#C/C(C(=S)Nc1ccccc1)=C1/NN=C(N2CCOCC2)N1c1ccccc1	-1.05% (inactive)
CC(=O)Nc1ccc(N2CCOCC2)c(C(=O)Nc2cccc(C)c2)c1	0.26% (inactive)
Cn1cc(CN2CCCC(CO)C2)c(-c2ccc(Oc3ccccc3)cc2)n1 (stereo unspecified)	-0.36% (inactive)
CN(CC(=O)NCc1ccc2c(c1)OCO2)CC(=O)Nc1ccc(F)c(F)c1F	1.07% (inactive)
CC1(C)CC(O)C(CCC(O)c2ccccc2)C(C)(C)N1 (stereo unspecified)	0.53% (inactive)
CCCCSc1nc2c(c(=O)n1CC)SC(C)C2 (stereo unspecified)	4.84% (inactive)
CN(C(=O)CSc1nnc(Nc2ccccc2)s1)C1CCS(=O)(=O)C1 (stereo unspecified)	0.29% (inactive)
Cc1ccccc1C(CC(=O)c1cccs1)C(C#N)C#N (stereo unspecified)	3.7% (inactive)
COc1ccccc1C(=O)Nc1ccnn1C1CCN(Cc2cnn(C)c2)CC1	-1.2% (inactive)
COc1cccc(CNC(=O)c2cccnc2Sc2ccc(Cl)cc2)c1	0.2% (inactive)

Compound	inhibition of corepressor binding
Cc1ccn2c(c1)nc(=O)c1cc(S(=O)(=O)N3CCC(C)CC3)ccc12	2.72% (inactive)
COc1ccccc1C(C)NC(=O)Cc1ccsc1 (stereo unspecified)	2.21% (inactive)
COc1cccc(-n2cc(C(=O)O)c3ccccc3c2=O)c1	3.78% (inactive)
O=C(COC(=O)c1ccc(NS(=O)(=O)c2cccs2)cc1O)Nc1ccc(F)cc1	0.61% (inactive)
CCC[C@H]1CCCC/C=C\CCCC(=O)OCCN1C(=O)OC(C)(C)C	-1.54% (inactive)
COc1cc(C(=O)Nc2ncccc2C)ccc1OCC(=O)N1CCOCC1	2.79% (inactive)
COc1ccc2cc(-c3[nH]ncc3CNCCn3nc(C)cc3C)ccc2c1	1.22% (inactive)
CN(C)CCOc1cccc(Br)c1	-0.9% (inactive)
CCOc1cc(C(=O)Nc2ccc(S(=O)(=O)Nc3cnc4ccccc4n3)cc2)cc(OCC)c1OCC	0.9% (inactive)
COc1ccc(C2c3[nH]c4ccccc4c3CCN2CCCn2cccn2)cc1C (stereo unspecified)	1.77% (inactive)
NC(=O)c1cc(S(=O)(=O)NCCCc2ccco2)cs1	2.54% (inactive)
O=C(NCCCNC(=O)NC1CCCCC1)NC1CCCCC1	1.65% (inactive)
O=C(NCc1ccccn1)c1ccc2nc(-c3ccco3)c(-c3ccco3)nc2c1	9.85% (inactive)
O=C(CNC(=O)c1ccc(Br)o1)NCC1CCCO1 (stereo unspecified)	1.48% (inactive)
O=C(NNC(=O)C1CCC1)c1ccccc1	3.19% (inactive)
COC(=O)C1(C)NC(c2ccccc2OC)C2C(=O)N(c3ccccc3)C(=O)C21 (stereo unspecified)	1.42% (inactive)
CCOC(=O)c1c(NC(=O)CN2C(=O)NC3(CCC(C)CC3)C2=O)sc(C)c1CC (stereo unspecified)	1.08% (inactive)
CCC1(CC)Cc2ccccc2-c2nc(CCl)[nH]c(=O)c21	-2.67% (inactive)
COc1ccc(NC(=O)CN2C(=O)C(c3ccccc3)=NC23CCCCCC3)cc1OC	1.4% (inactive)
CCN(CC)Cc1csc2ccc(Br)cc12	-3.8% (inactive)
CN(Cc1ccccc1F)C(=O)C(Cc1ccccc1)NC(=O)c1ccccc1 (stereo unspecified)	0.68% (inactive)
CN(Cc1ccccc1Cl)C(=O)C1CCC(=O)N(CCc2cccc(F)c2)C1 (stereo unspecified)	-0.98% (inactive)
COc1ccc(C(C(=O)NC2CCCCC2)N(C(=O)CCl)c2ccccc2Cl)cc1 (stereo unspecified)	3.2% (inactive)
CC(C)c1ccc(C2C(C(=O)c3ccco3)=C(O)C(=O)N2CC2CCCO2)cc1 (stereo unspecified)	22.2% (active)

Compound	inhibition of corepressor binding
CCOC(=O)c1ccc(NC(=S)N2CCN(c3ccccn3)CC2)cc1	43.1% (active)
CCOC(=O)c1ccc(NC(=S)N2CCCC2)cc1	0.82% (inactive)
Cc1ccc(Nc2nc(Cl)c(C=O)s2)cc1	3.15% (inactive)
C=CCOc1cccc(C2C(C(=O)c3ccc(C)o3)=C(O)C(=O)N2CCCn2ccnc2)c1 (stereo unspecified)	25.8% (active)
OC(c1ccccc1)c1nccn1Cc1ccccc1 (stereo unspecified)	-1.45% (inactive)
CCc1ccnc(NS(=O)(=O)c2ccc3c(c2)OCCO3)c1	-3.2% (inactive)
CC1(C)Cc2ccccc2-c2nc(CN3CCOCC3)[nH]c(=O)c21	0.32% (inactive)
Oc1c(Br)cc(/C=N/NC(=S)NCC2CCCO2)cc1Br (stereo unspecified)	1.11% (inactive)
CC(C)CN(C(=O)CSc1nncn1C)C1CCS(=O)(=O)C1 (stereo unspecified)	2.15% (inactive)
CSc1sc(C)cc1C1C(C#N)=C(N)N(c2cccnc2)C2=C1C(=O)CCC2 (stereo unspecified)	0.82% (inactive)
C[C@@H](NC(=O)c1nc[nH]c1C(=O)N1CCN(C(=O)OC(C)(C)C)CC1)c1ccccc1	0.22% (inactive)
Cc1cccc(NC(=O)c2sc3nc(N4CCOCC4)c4c(c3c2N)CCCC4)c1	27.8% (active)
COc1cc(OC)c(C(=O)N2CCCC2)cc1OC	2.23% (inactive)
O=S(=O)(Nc1n[nH]c(C(F)(F)F)n1)c1ccccc1	6.01% (inactive)
COc1ccc(/C=C/C(=O)NC(=S)N2CCCC(C(N)=O)C2)cc1 (stereo unspecified)	3.08% (inactive)
O=c1[nH]cccc1-c1nc2ccccc2n1Cc1ccc(Cl)cc1	5.14% (inactive)
CCc1cc2c(SCC(=O)Nc3ncc(Cl)c(C)c3Cl)ncnc2s1	2.24% (inactive)
Cc1ccc(Sc2ccncc2S(N)(=O)=O)cc1	0.79% (inactive)
Cc1ccc(CN2CCN(Cc3ccc(OCCO)cc3)CC2CCO)o1 (stereo unspecified)	3.85% (inactive)
Cc1ccc(CN(N=Nc2nonc2N)c2nonc2N)c(C)c1	-0.3% (inactive)
Cc1ccc(CN2CCN(c3ccccc3Cl)CC2)o1	0.07% (inactive)
CCCC(=O)n1nc(NCc2ccc(OC)cc2)nc1NCc1ccc(OC)cc1	-0.61% (inactive)
CC(NC(=O)c1ccc(S(=O)(=O)Nc2ccccc2)cc1)c1ccc(S(N)(=O)=O)cc1 (stereo unspecified)	2.43% (inactive)
COc1cc(C(F)(F)F)c(C(=O)N(C)c2ccc(Cl)cc2)cn1	-2.07% (inactive)
